From ChEMBL document CHEMBL4680177, “Novel distamycin analogues that block the cell cycle of African trypanosomes with high selectivity and potency” (Eur J Med Chem, 2020) come the findings set out here.

In data set [1] the test system is J774. Kind of data set: Cytotoxicity against mouse J774 cells assessed as reduction in cell viability >120 uM after 24 hrs by WST-1 assay. In kind it is cell-based. Conditions: j774, 24 h. In short, it runs like this:
(§1)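 J774 murine macrophages in DMEM with 10% FBS, 37 °C, 5% CO2. Exposed 24 h to a 6-point compound series, in triplicate, up to 120 µM with DMSO 1% v/v. Viability read with WST-1 reagent relative to DMSO control and EC50 taken from nonlinear fit. The selectivity index is the macrophage EC50 divided by the trypanosome EC50.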
On the technique in general: Tetrazolium assays rely on reduction of a dye to a coloured formazan, in cell work by metabolically active cells.

The nature of data set [2]: Selectivity index, ratio of EC50 for cytotoxicity against mouse J774 cells to EC50 for antitrypanosomal activity against bloodstream form Trypanosoma brucei brucei 427. The settings on record: read-out: Ratio EC50. In kind it is toxicity, cell-based. In short, it runs like this:
as §1

Data set [3] deals with J774. Kind of data set: Cytotoxicity against mouse J774 cells assessed as reduction in cell viability at 120 uM after 24 hrs by WST-1 assay. In kind it is cell-based. The settings on record: j774, 24 h. The procedure, abridged:
as §1

In data set [4] the test system is Trypanosoma brucei brucei. The data set can be described thus: Antitrypanosomal activity against bloodstream form Trypanosoma brucei brucei 427 […] assessed as cell viability at 5 uM after 24 hrs by propidium iodide staining based flow cytometric analysis relative to control. In kind it is functional. The procedure, abridged:
(§2)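 Bloodstream T. b. brucei 427 expressing hGrx1-roGFP2 (line 449_Grx-roGFP2), grown in HMI-9 with 10% FBS, 37 °C, 5% CO2. Biosensor induced with oxytetracycline (1 µg/mL final). Exponential-phase cells seeded at 5×10^5/mL and exposed 24 h to a single 5 µM screen, or to 0.0001–120 µM for EC50. DMSO ≤1% v/v. Viability read by PI exclusion on flow cytometry, expressed relative to DMSO control. EC50 from nonlinear fit; ≥3 replicates, S.D.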
Background: Flow cytometry measures light scatter and fluorescence of single cells or particles in a stream.

Data set [5] concerns Trypanosoma brucei brucei. Kind of data set: Antitrypanosomal activity against bloodstream form Trypanosoma brucei brucei 427 […] assessed as cell viability after 24 hrs by propidium iodide staining based flow cytometric analysis. In kind it is functional, organism-based. The settings on record: Trypanosoma brucei, 427, 24 h. The procedure, abridged:
as §2

Data set [6] concerns Trypanosoma brucei brucei. Kind of data set: Induction of cell cycle arrest in bloodstream form Trypanosoma brucei brucei 427 assessed as accumulation at single kinetoplast and septum like or partitioned nucleus cells at 12 nM after 24 hrs by DAPI. staining based epifluorescence microscopic analysis relative to control. It counts as functional. The procedure, abridged: (§3)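 Parasites at 5×10^5/mL treated 24 h with DMSO 1%, DAC 41 nM, or compound at 12 or 7 nM. Cells fixed in 4% paraformaldehyde for 18 min at room temperature and smeared on slides. Mounted in DAPI medium and scored by epifluorescence microscopy (60X/100X) for kinetoplast/nucleus configuration. At least 50 cells per sample.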

For data set [7], the system named is DNA. Kind of data set: Competitive binding affinity to Escherichia coli XL-1 pUC18 K-DNA at 20 uM after 30 mins by DAPI staining based spectrofluorimetric method relative to control. In kind it is nucleic-acid assay. The procedure, abridged: (§4)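 pUC18 or pUC18 carrying a T. brucei minicircle, 5 nM in PBS pH 7.4, incubated 30 or 120 min with 20 µM compound or DMSO 1% v/v. DAPI then added to 500 nM final and emission recorded by spectrofluorimetry (ex 358 nm, em 368–600 nm). Fluorescence normalized to the DNA+DMSO+DAPI control set at 100%. Mean ± S.D., n=3.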

The test system of data set [8] is Trypanosoma brucei brucei. The data set can be described thus: Induction of oxidative stress in bloodstream form Trypanosoma brucei brucei 427 up to 5 times EC50 concentration after 4 hrs by propidium iodide staining based flow cytometric analysis. It counts as functional.
Data set [9] has as its system J774. The data set can be described thus: Cytotoxicity against mouse J774 cells assessed as reduction in cell viability after 24 hrs by WST-1 assay. In kind it is cell-based. The settings on record: J774, 24 h. In short, it runs like this: as §1
Data set [10] has as its system DNA. Kind of data set: Competitive binding affinity to Escherichia coli XL-1 pUC18 K-DNA at 20 uM after 120 mins by DAPI staining based spectrofluorimetric method relative to control. In kind it is nucleic-acid assay. The procedure, abridged: as §4
Data set [11] deals with DNA. The data set can be described thus: Competitive binding affinity to Escherichia coli XL-1 pUC18 plasmid DNA at 20 uM after 120 mins by DAPI staining based spectrofluorimetric method relative to control. In kind it is nucleic-acid assay. The procedure, abridged:
as §4

In data set [12] the test system is Trypanosoma brucei brucei. Kind of data set: Induction of membrane permeability in bloodstream form Trypanosoma brucei brucei 427 assessed as change in integrity at EC50 concentration after 4 hrs by propidium iodide staining based flow cytometric analysis.
In data set [13] the test system is DNA. The data set can be described thus: Competitive binding affinity to Escherichia coli XL-1 pUC18 plasmid DNA at 20 uM after 30 mins by DAPI staining based spectrofluorimetric method relative to control. In kind it is nucleic-acid assay. In short, it runs like this: as §4
The test system of data set [14] is Trypanosoma brucei brucei. The data set can be described thus: Induction of cell cycle arrest in bloodstream form Trypanosoma brucei brucei 427 assessed as accumulation at 1K+1N cells at 12 nM after 24 hrs by DAPI. staining based epifluorescence microscopic analysis (reference value: 80%). It counts as functional. In short, it runs like this:
as §3

Data set [15] in a line: Selectivity ratio of EC50 for antitrypanosomal activity against bloodstream form Trypanosoma brucei brucei 427 assessed as cell viability after 24 hrs to antitrypanosomal activity against bloodstream form Trypanosoma brucei brucei 427 assessed as cell viability after 48 hrs. In kind it is functional.
For data set [16], the system named is Trypanosoma brucei brucei. Kind of data set: Antitrypanosomal activity against bloodstream form Trypanosoma brucei brucei 427 […] assessed as cell viability after 48 hrs by propidium iodide staining based flow cytometric analysis. In kind it is functional, organism-based. The settings on record: Trypanosoma brucei, 427, 48 h. In short, it runs like this: (§5)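 Viability of bloodstream T. b. brucei 427 redox-reporter line under lower-density conditions: 1.2×10^4 parasites/mL seeded, 48 h exposure, compound tested up to 60 µM. Nifurtimox included as positive control. Viability read by PI exclusion on flow cytometry.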

For data set [17], the system named is Trypanosoma brucei brucei. The data set can be described thus: Antitrypanosomal activity against bloodstream form Trypanosoma brucei brucei 427 […] assessed as cell viability upto 60 uM after 48 hrs by propidium iodide staining based flow cytometric analysis. It counts as functional, organism-based. Conditions: dose microM <=60, time 48.0 hrs. In short, it runs like this: as §5

The subject of data set [18] is DNA. The data set can be described thus: Competitive binding affinity to Escherichia coli XL-1 pUC18 K-DNA at 20 uM after 30 to 120 mins by DAPI staining based spectrofluorimetric method relative to control. It counts as nucleic-acid assay. The settings on record: time 30-120 min. In short, it runs like this:
as §4

The subject of data set [19] is Trypanosoma brucei brucei. Kind of data set: Antitrypanosomal activity against Trypanosoma brucei brucei AnTaT 1.1 infected in Balb/cJ mouse assessed as reduction in parasitemia at 40 mg/kg, ip for single dose and measured after 7 to 17 days. In kind it is functional, organism-based. The settings on record: time 7-17 day. In short, it runs like this: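 Female BalB/cJ mice, 6-8 weeks, ~20 g, infected ip with 10^4 bloodstream T. b. brucei AnTaT 1.1. From day 4 post-infection, groups of 6 dosed ip in 300 µL PBS: daily for 7 days at 2.09 or 8.36 mg/Kg, or one 40 mg/Kg dose; vehicle DMSO 3.3 mg/Kg/day for 7 days. Parasitemia from submandibular blood counted by light microscopy in a Neubauer chamber. Detection limit ≥2.5×10^4 parasites/mL. Kruskal-Wallis test versus vehicle.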

Data set [20] concerns Trypanosoma brucei brucei. Kind of data set: Induction of cell cycle arrest in bloodstream form Trypanosoma brucei brucei 427 assessed as accumulation at 0K+1N cells at 41 nM after 24 hrs by DAPI. staining based epifluorescence microscopic analysis relative to control. It counts as functional. In short, it runs like this: as §3
The subject of data set [21] is Trypanosoma brucei brucei. The data set can be described thus: Induction of cell cycle arrest in bloodstream form Trypanosoma brucei brucei 427 assessed as accumulation at G0/G1 phase at 41 nM after 24 hrs by propidium iodide staining based flow cytometric analysis (reference value: 49%). In kind it is functional.
The test system of data set [22] is Trypanosoma brucei brucei. The data set can be described thus: Induction of cell cycle arrest in bloodstream form Trypanosoma brucei brucei 427 assessed as accumulation at 1K+1N cells at 41 nM after 24 hrs by DAPI. staining based epifluorescence microscopic analysis (reference value: 80%). It counts as functional. The procedure, abridged: as §3
Data set [23] has as its system DNA. The data set can be described thus: Competitive binding affinity to Escherichia coli XL-1 pUC18 plasmid DNA at 20 uM after 30 to 120 mins by DAPI staining based spectrofluorimetric method relative to control. It counts as nucleic-acid assay. Conditions: time 30-120 min. The procedure, abridged: as §4
Data set [24] concerns Trypanosoma brucei brucei. The data set can be described thus: Induction of cell cycle arrest in bloodstream form Trypanosoma brucei brucei 427 assessed as accumulation at G2/M phase at 41 nM after 24 hrs by propidium iodide staining based flow cytometric analysis (reference value: 20%). In kind it is functional.
Data set [25] deals with Trypanosoma brucei brucei. The data set can be described thus: Induction of oxidative stress in bloodstream form Trypanosoma brucei brucei 427 at 250 uM after 20 min by propidium iodide staining based flow cytometric analysis.

SMILES strings stand for the structures. Calls of active or inactive are those of the source. The calls are words filed in the database; no cut-off is given here.

Turning to `COC(=O)c1nc(NC(=O)c2cc(NC(=O)c3nc(NC(C)=O)sc3C(C)C)cn2C)sc1C(C)C`, the Activity result is listed as “Nd(Insoluble)” with J774 [1], “Non-Toxic” in the data set with J774 [3] and 5.4% in [4]. Also, the selectivity ratio in [2] was more than 145. In addition, the concentration for a half-maximal effect (EC50) in data set [5] was 827 nM.

Regarding `COC(=O)c1nc(NC(=O)c2cc(NC(=O)c3nc(NC(=O)OC(C)(C)C)sc3C(C)C)cn2C)sc1C(C)C`, in [2], the selectivity ratio was more than 10200. The Activity amounted to 38% in data set [6]; 15% with DNA [7]; 30% with DNA [10]; 15% in the data set on DNA [13]; 48% in [14]; 15.5% in data set [4]. Also, the result (in [8]; in the data set on DNA [11]; in data set [12]) was inactive. In addition, the figures for the EC50 (in the data set on J774 [9]; in data set [5]) were 39500 nM and 11.8 nM, respectively.

As to `COC(=O)c1nc(NC(=O)c2cc([N+](=O)[O-])cn2C)sc1C(C)C`, in data set [4], the Activity is 105.6%.

In the case of `CCOC(=O)c1csc(NC(=O)c2csc(NC(=O)c3csc(NC(=O)OC(C)(C)C)n3)n2)n1`, the EC50 with J774 [9] worked out at 5000 nM; in data set [16], 57 nM. Also, in data set [15], the Ratio EC50 came out at 5.

For the compound `CC(=O)Nc1nc(C(=O)Nc2cc(C(=O)Nc3nc(C(=O)O)c(C(C)C)s3)n(C)c2)c(C(C)C)s1`, the Activity result is reported as “Nd(Insoluble)” with J774 [1], “Non-Toxic” in the data set with J774 [3] and 113.1% in data set [4]. Further, the result in [17] was inactive.

Take `Cn1cc(NC(=O)c2csc(NC(=O)OC(C)(C)C)n2)cc1C(=O)Nc1nc(C(=O)O)cs1`: the results for the Activity result (in the data set with J774 [1]; with J774 [3]; in data set [4]) were “Nd(Insoluble)”, “Non-Toxic” and 23.6%, respectively. Further, the selectivity ratio in [2] is more than 35. Moreover, in data set [5], the EC50 came out at 3320 nM.

For `CC(=O)NCC(=O)O.CC(=O)NCC(=O)O.N=C(N)c1ccc(/N=N/Nc2ccc(C(=N)N)cc2)cc1` [DIMINAZENE DIACETURATE], the Activity in the data set on DNA [18] came out at 22%; in [20], 39%; in [21], 7%; in [22] it was 44%; in the data set with DNA [23] it was 22%; in data set [24], 93%. In [19], the outcome was Active. Moreover, in data set [5], the EC50 stood at 41 nM.

Turning to `CC1CS(=O)(=O)CCN1/N=C/c1ccc([N+](=O)[O-])o1` (stereo not drawn) [NIFURTIMOX], the selectivity ratio in data set [2] amounted to 10. In data set [15], the Ratio EC50 came out at 20. Further, the results for the EC50 in data set [16] and in [5] were 750 nM and 10000 nM, respectively.

Turning to `CC1=CC(=O)c2ccccc2C1=O`, the result in data set [25] was Active.

For the compound `CC(C)c1sc(NC(=O)c2cc(NC(=O)c3nc(NC(=O)OC(C)(C)C)sc3C(C)C)cn2C)nc1C(=O)O`, the Activity entry is “Nd(Insoluble)” in the data set with J774 [1], “Non-Toxic” with J774 [3] and 48.5% in data set [4].

Turning to `CCOC(=O)c1csc(NC(=O)c2cc([N+](=O)[O-])cn2C)n1`, in [4], the Activity was 120.5%.

For the compound `Cc1ccc(C(=O)Nc2ccc(S(=O)(=O)O)c3cc(S(=O)(=O)O)cc(S(=O)(=O)O)c23)cc1NC(=O)c1cccc(NC(=O)Nc2cccc(C(=O)Nc3cc(C(=O)Nc4ccc(S(=O)(=O)O)c5cc(S(=O)(=O)O)cc(S(=O)(=O)O)c45)ccc3C)c2)c1` [SURAMIN], the 50% effective concentration (EC50) in data set [5] stood at 78 nM.

One may read the EC50 as the concentration that produces a half-maximal response.
